Experimental data pooled from the literature.
Lines come from different studies, so protocols differ.
EGFR del752-759: Epidermal growth factor receptor (EGFR, Homo sapiens, UniProt P00533, del752-759)
EGFR L861Q: Epidermal growth factor receptor (EGFR, Homo sapiens, UniProt P00533, L861Q)
EGFR G719C: Epidermal growth factor receptor (EGFR, Homo sapiens, UniProt P00533, G719C)
EGFR T790M: Epidermal growth factor receptor (EGFR, Homo sapiens, UniProt P00533, T790M)
EGFR G719S: Epidermal growth factor receptor (EGFR, Homo sapiens, UniProt P00533, G719S)
EGFR L858R/T790M: Epidermal growth factor receptor (EGFR, Homo sapiens, UniProt P00533, L858R/T790M)
EGFR: Epidermal growth factor receptor (EGFR, Homo sapiens, UniProt P00533)

`O=C(NCCCN1CCOCC1)c1ccc(Nc2nccc(-c3cc4ccccc4s3)n2)cc1` has a remaining binding of 100% (EGFR del752-759; binding; competition with immobilised ligand; 1 µM).
For `CC(=O)N1CCC(c2ccc(C(=O)NC(=N)N)cc2C(F)(F)F)CC1`, the remaining binding was 91% (EGFR L861Q; cell-free assay; competition with immobilised ligand; 1 µM).
`CN(C)c1ncc(F)c(-c2cnn3ncccc23)n1` gave a remaining binding of 100% (EGFR L861Q; binding; 1 µM).
With `O=C(NCCCN1CCOCC1)c1ccc(Nc2ncc(Cl)c(-c3ccc(Cl)s3)n2)cc1` the remaining binding was 100% (EGFR G719C; binding; competition with immobilised ligand; 1 µM).
For `CN(CCCC(F)(F)F)c1nccc(-c2cnn3ncccc23)n1`, the remaining binding was 78% (EGFR T790M; binding; 1 µM).
`CCN1CCN(Cc2ccc(C(=O)Nc3ccc(C)c(Oc4ccc5c(c4)CC(=O)N5)c3)cc2C(F)(F)F)CC1` gave a remaining binding of 83% (EGFR T790M; binding; competition with immobilised ligand; 1 µM).
With `COc1cnc(Nc2cccc(S(N)(=O)=O)c2)nc1N1CCN(c2ccccc2)C(=O)C1` the remaining binding was 100% (EGFR G719S; binding; competition with immobilised ligand; 1 µM).
`Cc1cc(NC(=O)c2cccc(S(F)(F)(F)(F)F)c2)cc(-n2ccn3nc(-c4cccnc4)cc23)c1` has a remaining binding of 100% (EGFR G719S; cell-free assay; competition with immobilised ligand; 1 µM).
The remaining binding of `CN1CCN(c2ccc(Nc3nccc(-c4cccc([N+](=O)[O-])c4)n3)cc2C(F)(F)F)CC1` is reported as 29% (EGFR L858R/T790M; binding; 10 µM).
The remaining binding of `CC1CCCN1c1nccc(-c2cnn3ncccc23)n1` (centres unmarked) is reported as 100% (EGFR del752-759; binding; 1 µM).
With `c1cncc(-c2cccc(Nc3nccc(NC4CCCCC4)n3)c2)c1` the remaining binding was 33% (EGFR T790M; binding; competition with immobilised ligand; 10 µM).
With `CCOCCn1cc(C(=O)Nc2ccc(-n3nc(-c4cccnc4)cc3C(F)(F)F)cn2)ccc1=O` the remaining binding was 96% (Epidermal growth factor receptor (EGFR, Homo sapiens, UniProt P00533, A750P/del747-749); cell-free assay; competition with immobilised ligand; 1 µM).
For `O=C(c1ccc(Nc2ncc(Cl)c(-c3ccc(Cl)s3)n2)cc1)N1CCC(N2CCCC2)CC1`, the remaining binding was 49% (EGFR L858R/T790M; binding; competition with immobilised ligand; 1 µM).
`Cn1nc(C(=O)NCc2ccc(C(=O)O)cc2)cc1-c1ccc2[nH]ccc2c1` gave a remaining binding of 69% (EGFR L861Q; cell-free assay; competition with immobilised ligand; 0.1 µM).
For `COc1ccnn2ncc(-c3ccnc(N(C)C)n3)c12`, the remaining binding was 79% (EGFR; binding; 1 µM).
The remaining binding of `Cn1cc(Cl)c2c(Oc3c(F)cc(Nc4cc(Cl)nc(N)n4)cc3F)ccnc21` is reported as 88% (EGFR T790M; cell-free assay; competition with immobilised ligand; 0.1 µM).
With `O=C(NCC1CCOCC1)c1n[nH]cc1NC(=O)c1c(F)cccc1F` the remaining binding was 99% (EGFR; binding; competition with immobilised ligand; 1 µM).
With `Nc1ncc2c(n1)-c1c([nH]c3ccc(C#CC4CC4)cc13)CCCC2` the remaining binding was 91% (EGFR G719C; binding; competition with immobilised ligand; 1 µM).
For `O=C(c1ccc(Nc2ncc(Cl)c(-c3cc4ccccc4s3)n2)cc1)N1CCC(N2CCCC2)CC1`, the remaining binding was 92% (EGFR L861Q; binding; competition with immobilised ligand; 1 µM).
For `N[C@H]1CCN(c2nccc(-c3cnn4ncccc34)n2)C1`, the remaining binding was 79% (EGFR T790M; binding; 1 µM).
For `CO[C@@H](C)c1c(Nc2ccc([C@@H](N(C)C(=O)C3CCS(=O)(=O)CC3)C(F)(F)F)cc2)cnc2cc(Cl)nn12`, the remaining binding was 96% (EGFR G719S; cell-free assay; competition with immobilised ligand; 1 µM).
The remaining binding of `CN(C)c1nccc(-c2cnn3ncccc23)n1` is reported as 100% (EGFR G719C; binding; 1 µM).
`C[C@@]1(Cc2ccc(C#N)cc2)C(=O)N(c2cc(Cl)cc(Cl)c2)c2ncc(C(=O)NC3(c4nc(C5CCC5)no4)CC3)n21` has a remaining binding of 58% (Epidermal growth factor receptor (EGFR, Homo sapiens, UniProt P00533, del747-752/P753S); cell-free assay; competition with immobilised ligand; 1 µM).
